Data published in ChEMBL document CHEMBL5696444 (Nat Commun, 2017).
The source made the active and inactive calls. The calls are words filed in the database; no cut-off is given here.

Experiments:
[1] = system: HCT-116; test: Cytotoxicity against human HCT-116 cells assessed as inhibition of cell viability incubated for > 24 hrs; format: functional
[2] = system: HCT-116; test: Induction of apoptosis in human HCT-116 cells assessed as viable cells at 0.1 uM incubated for > 6 hrs by annexin V/PI staining based analysis (Rvb=90.04%); format: functional; conditions: read-out: Activity
[3] = system: HCT-116; test: Induction of apoptosis in human HCT-116 cells assessed as early apoptosis at 0.5 uM incubated for > 6 hrs by annexin V/PI staining based analysis (Rvb=3.29%); format: functional
[4] = system: HCT-116; test: Induction of apoptosis in human HCT-116 cells assessed as late apoptosis at 5 uM incubated for > 6 hrs by annexin V/PI staining based analysis (Rvb=6.12%); format: functional
[5] = system: HCT-116; test: Induction of apoptosis in human HCT-116 cells assessed as necrosis cells at 10 uM incubated for > 6 hrs by annexin V/PI staining based analysis (Rvb=0.55%); format: functional
[6] = molecular target: Dual specificity protein kinase CLK1 (Homo sapiens) (UniProt P49759); test: Inhibition of CLK1 (unknown origin) at 1110 nM in the presence of ATP by Kinome scan method relative to control; conditions: time > 6.0 hrs
Dual specificity protein kinase CLK1 (Homo sapiens), sequence (P49759 whole entry, looked up, canonical isoform): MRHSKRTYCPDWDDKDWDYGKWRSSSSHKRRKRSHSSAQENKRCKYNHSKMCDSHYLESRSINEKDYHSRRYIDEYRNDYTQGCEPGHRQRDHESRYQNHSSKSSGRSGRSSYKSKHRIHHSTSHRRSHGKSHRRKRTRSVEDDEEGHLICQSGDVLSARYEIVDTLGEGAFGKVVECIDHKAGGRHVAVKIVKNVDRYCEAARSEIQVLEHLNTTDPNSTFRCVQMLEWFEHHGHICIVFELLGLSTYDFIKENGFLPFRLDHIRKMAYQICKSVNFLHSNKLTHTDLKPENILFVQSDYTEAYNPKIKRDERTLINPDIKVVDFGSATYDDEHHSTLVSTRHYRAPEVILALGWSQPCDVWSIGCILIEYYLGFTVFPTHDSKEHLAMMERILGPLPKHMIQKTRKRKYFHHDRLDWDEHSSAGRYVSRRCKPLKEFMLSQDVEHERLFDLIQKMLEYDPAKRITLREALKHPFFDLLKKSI

[7] = molecular target: T1, Dual specificity protein kinase CLK2 (Homo sapiens, UniProt P49760); test: Inhibition of N-terminal FLAG-tagged human CLK2 at 123 nM in the presence of ATP by Kinome scan method relative to control; conditions: time > 6.0 hrs
T1 sequence (P49760 whole entry, looked up): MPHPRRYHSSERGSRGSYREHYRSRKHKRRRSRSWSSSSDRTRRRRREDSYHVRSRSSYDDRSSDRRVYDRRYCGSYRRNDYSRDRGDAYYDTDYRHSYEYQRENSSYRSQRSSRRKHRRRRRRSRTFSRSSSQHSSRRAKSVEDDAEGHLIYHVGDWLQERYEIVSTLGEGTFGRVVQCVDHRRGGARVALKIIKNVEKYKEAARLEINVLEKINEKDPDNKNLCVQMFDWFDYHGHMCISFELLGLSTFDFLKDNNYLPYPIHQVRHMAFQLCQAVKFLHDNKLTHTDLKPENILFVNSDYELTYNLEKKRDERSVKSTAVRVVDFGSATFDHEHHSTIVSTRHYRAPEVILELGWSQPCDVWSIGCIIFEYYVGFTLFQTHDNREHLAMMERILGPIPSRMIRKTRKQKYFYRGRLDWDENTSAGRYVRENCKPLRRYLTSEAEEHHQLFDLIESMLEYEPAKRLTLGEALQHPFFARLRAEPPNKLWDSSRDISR

[8] = molecular target: Dual specificity tyrosine-phosphorylation-regulated kinase 1A (Homo sapiens, UniProt Q13627); test: Inhibition of DYRK1A (unknown origin) at 123 nM in the presence of ATP by Kinome scan method relative to control; conditions: time > 6.0 hrs
[9] = molecular target: T2, Dual specificity tyrosine-phosphorylation-regulated kinase 1B (Homo sapiens, UniProt Q9Y463); test: Inhibition of DYRK1B (unknown origin) at 123 nM in the presence of ATP by Kinome scan method relative to control; conditions: time > 6.0 hrs
[10] = molecular target: Dual specificity tyrosine-phosphorylation-regulated kinase 4 (Homo sapiens) (UniProt Q9NR20); test: Inhibition of DYRK4 (unknown origin) at 123 nM in the presence of ATP by Kinome scan method relative to control; conditions: time > 6.0 hrs
Dual specificity tyrosine-phosphorylation-regulated kinase 4 (Homo sapiens), sequence (Q9NR20 whole entry): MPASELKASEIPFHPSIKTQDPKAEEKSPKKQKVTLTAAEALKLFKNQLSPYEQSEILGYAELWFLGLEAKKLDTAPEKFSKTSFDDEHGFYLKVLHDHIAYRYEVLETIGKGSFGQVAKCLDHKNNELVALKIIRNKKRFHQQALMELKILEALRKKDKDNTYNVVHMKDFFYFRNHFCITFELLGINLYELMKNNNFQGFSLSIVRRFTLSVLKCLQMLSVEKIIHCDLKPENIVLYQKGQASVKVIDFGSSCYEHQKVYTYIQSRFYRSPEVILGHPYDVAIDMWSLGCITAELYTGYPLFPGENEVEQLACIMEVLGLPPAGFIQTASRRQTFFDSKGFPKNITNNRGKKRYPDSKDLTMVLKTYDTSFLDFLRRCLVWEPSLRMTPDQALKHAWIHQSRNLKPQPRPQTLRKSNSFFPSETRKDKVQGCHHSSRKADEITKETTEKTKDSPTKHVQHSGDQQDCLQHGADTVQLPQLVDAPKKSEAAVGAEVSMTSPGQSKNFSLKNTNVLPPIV

[11] = molecular target: SRSF protein kinase 1 (Homo sapiens) (UniProt Q96SB4); test: Inhibition of SRPK1 (unknown origin) at 1110 nM in the presence of ATP by Kinome scan method relative to control; conditions: time > 6.0 hrs
SRSF protein kinase 1 (Homo sapiens), sequence (Q96SB4 whole entry): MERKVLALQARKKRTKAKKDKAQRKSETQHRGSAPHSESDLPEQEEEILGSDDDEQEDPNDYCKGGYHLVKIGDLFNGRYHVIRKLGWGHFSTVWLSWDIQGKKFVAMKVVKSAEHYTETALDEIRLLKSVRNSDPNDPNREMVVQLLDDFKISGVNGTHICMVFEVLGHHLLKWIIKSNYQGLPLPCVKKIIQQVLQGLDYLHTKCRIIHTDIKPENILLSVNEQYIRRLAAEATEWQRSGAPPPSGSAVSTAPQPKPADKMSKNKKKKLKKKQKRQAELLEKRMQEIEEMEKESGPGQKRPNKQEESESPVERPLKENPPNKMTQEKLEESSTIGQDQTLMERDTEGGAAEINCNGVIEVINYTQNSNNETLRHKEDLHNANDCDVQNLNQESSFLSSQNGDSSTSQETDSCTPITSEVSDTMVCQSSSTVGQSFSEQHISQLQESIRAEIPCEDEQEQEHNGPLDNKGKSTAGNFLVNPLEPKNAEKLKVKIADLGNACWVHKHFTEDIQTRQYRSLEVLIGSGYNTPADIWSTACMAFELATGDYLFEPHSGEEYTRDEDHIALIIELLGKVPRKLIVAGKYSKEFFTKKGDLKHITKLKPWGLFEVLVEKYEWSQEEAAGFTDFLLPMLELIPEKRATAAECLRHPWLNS

[12] = molecular target: Tyrosine-protein kinase ABL1 (Homo sapiens) (UniProt P00519); test: Inhibition of ABL1 (unknown origin) at 100 nM in the presence of ATP by Kinome scan method relative to control
Tyrosine-protein kinase ABL1 (Homo sapiens), sequence (P00519 whole entry): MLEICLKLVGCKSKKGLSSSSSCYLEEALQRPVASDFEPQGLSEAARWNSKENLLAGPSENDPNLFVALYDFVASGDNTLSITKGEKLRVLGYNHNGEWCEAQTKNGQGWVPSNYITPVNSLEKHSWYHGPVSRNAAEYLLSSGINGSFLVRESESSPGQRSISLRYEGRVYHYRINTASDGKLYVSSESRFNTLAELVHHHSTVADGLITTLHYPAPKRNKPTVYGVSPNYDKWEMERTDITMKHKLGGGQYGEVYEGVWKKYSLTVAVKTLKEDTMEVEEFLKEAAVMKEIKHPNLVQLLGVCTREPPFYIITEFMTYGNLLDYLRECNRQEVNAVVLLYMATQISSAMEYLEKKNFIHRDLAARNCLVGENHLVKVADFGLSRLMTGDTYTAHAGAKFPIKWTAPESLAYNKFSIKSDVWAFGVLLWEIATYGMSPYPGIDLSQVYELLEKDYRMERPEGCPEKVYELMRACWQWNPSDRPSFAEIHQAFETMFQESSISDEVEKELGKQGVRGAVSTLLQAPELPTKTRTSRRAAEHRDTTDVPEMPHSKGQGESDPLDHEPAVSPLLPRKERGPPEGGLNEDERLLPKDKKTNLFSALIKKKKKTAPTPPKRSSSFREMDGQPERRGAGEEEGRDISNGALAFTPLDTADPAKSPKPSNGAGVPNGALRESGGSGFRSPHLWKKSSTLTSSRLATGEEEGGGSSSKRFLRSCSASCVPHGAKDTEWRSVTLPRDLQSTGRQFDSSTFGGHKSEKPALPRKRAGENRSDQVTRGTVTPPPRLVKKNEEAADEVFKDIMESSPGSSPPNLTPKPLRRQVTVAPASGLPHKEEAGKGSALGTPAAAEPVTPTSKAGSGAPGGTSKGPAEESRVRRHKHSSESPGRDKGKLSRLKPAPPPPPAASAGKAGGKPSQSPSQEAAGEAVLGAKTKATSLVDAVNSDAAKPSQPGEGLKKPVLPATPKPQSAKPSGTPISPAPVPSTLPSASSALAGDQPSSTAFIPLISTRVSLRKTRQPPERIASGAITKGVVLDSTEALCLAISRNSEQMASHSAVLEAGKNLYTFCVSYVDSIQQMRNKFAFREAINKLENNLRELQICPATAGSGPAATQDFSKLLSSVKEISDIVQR

[13] = molecular target: Serine/threonine-protein kinase B-raf (Homo sapiens) (UniProt P15056); test: Inhibition of BRAF (unknown origin) at 1000 nM in the presence of ATP by Kinome scan method relative to control
Serine/threonine-protein kinase B-raf (Homo sapiens), sequence (P15056 whole entry): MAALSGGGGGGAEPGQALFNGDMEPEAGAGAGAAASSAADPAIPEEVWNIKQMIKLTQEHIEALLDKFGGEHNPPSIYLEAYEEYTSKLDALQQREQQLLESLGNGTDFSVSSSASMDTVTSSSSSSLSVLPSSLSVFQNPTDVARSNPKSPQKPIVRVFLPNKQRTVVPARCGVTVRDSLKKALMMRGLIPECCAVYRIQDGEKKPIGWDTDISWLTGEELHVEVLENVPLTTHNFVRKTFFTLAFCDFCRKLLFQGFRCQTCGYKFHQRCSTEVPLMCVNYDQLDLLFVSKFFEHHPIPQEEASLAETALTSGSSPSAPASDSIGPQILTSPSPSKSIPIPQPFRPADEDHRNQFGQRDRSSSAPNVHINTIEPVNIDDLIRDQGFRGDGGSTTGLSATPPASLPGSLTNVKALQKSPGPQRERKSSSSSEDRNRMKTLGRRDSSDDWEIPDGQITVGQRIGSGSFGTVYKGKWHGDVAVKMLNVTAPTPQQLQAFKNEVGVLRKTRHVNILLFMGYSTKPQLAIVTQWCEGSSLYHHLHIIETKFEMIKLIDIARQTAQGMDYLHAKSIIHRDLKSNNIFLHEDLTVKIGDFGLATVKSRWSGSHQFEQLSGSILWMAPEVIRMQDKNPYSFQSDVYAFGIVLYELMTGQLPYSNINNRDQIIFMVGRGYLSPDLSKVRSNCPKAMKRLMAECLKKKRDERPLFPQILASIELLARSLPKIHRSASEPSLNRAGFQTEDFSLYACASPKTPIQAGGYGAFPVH

[14] = molecular target: Cyclin-dependent kinase 1/cyclin B1 (Homo sapiens) (UniProt P06493+P14635); test: Inhibition of CDK1/cyclin B (unknown origin) at 1000 nM in the presence of ATP by Kinome scan method relative to control; format: protein-complex assay
[15] = molecular target: Cyclin-dependent kinase 5/CDK5 activator 1 (Homo sapiens) (UniProt Q00535+Q15078); test: Inhibition of CDK5/p25 (unknown origin) at 100 nM in the presence of ATP by Kinome scan method relative to control; format: protein-complex assay
Cyclin-dependent kinase 5/CDK5 activator 1 (Homo sapiens), sequence (Q00535 whole entry): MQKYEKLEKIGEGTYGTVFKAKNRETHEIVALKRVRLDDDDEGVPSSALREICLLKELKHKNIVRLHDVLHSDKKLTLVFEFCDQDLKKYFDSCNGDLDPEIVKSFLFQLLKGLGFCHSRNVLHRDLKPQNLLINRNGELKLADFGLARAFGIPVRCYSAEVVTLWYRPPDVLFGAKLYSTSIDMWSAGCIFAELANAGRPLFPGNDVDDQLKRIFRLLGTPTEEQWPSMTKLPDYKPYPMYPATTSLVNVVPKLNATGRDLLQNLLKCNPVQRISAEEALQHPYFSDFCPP
Cyclin-dependent kinase 5/CDK5 activator 1 (Homo sapiens), sequence (Q15078 99-307 partner limits assumed): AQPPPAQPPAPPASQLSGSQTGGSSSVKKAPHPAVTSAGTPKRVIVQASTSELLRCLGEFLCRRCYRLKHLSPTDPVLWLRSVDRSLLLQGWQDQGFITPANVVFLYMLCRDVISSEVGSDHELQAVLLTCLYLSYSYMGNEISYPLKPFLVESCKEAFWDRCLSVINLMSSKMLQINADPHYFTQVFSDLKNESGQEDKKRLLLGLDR

[16] = molecular target: Ephrin type-A receptor 1 (Homo sapiens) (UniProt P21709); test: Inhibition of EPHA1 (unknown origin) at 100 nM in the presence of ATP by Kinome scan method relative to control
[17] = molecular target: Mitogen-activated protein kinase 3 (Homo sapiens) (UniProt P27361); test: Inhibition of MAPK3 (unknown origin) at 1000 nM in the presence of ATP by Kinome scan method relative to control
Mitogen-activated protein kinase 3 (Homo sapiens), sequence (P27361 whole entry): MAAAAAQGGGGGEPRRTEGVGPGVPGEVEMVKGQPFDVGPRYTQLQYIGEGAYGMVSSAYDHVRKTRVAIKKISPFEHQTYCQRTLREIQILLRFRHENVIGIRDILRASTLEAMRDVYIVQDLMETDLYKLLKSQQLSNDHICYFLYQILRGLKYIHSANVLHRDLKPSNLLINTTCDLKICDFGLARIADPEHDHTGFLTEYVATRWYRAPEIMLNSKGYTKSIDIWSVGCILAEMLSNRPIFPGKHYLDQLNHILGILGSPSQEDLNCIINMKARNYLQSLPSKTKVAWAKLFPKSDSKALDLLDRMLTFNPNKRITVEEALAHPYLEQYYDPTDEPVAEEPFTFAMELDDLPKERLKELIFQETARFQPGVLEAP

[18] = molecular target: cAMP-dependent protein kinase catalytic subunit alpha (Homo sapiens) (UniProt P17612); test: Inhibition of PRKACA (unknown origin) at 1000 nM in the presence of ATP by Kinome scan method relative to control
[19] = molecular target: Dual specificity protein kinase CLK1 (Homo sapiens) (UniProt P49759); test: Inhibition of CLK (unknown origin) in human MDA-MB-468 cells assessed as SRSF1 phosphorylation level incubated for 3 hrs by immunoblot analysis; format: cell-based
[20] = molecular target: T1, Dual specificity protein kinase CLK2; test: Inhibition of N-terminal FLAG-tagged CLK2 in human HCT-116 cells assessed as increase in CLK2 protein level at 0.5 to 0.1 uM incubated for 6 hrs by immunoblot analysis; format: cell-based; conditions: dose 0.5-0.1 µM
[21] = molecular target: Dual specificity protein kinase CLK1 (Homo sapiens) (UniProt P49759); test: Inhibition of CLK (unknown origin) in human HCT-116 cells assessed as decrease in SRSF4 phosphorylation level at 0.5 to 1.0 uM incubated for 6 hrs by immunoblot analysis; format: cell-based; conditions: dose 0.5-1 µM
[22] = system: HCT-116; test: Induction of cell cycle arrest in human HCT-116 cells assessed as sub G0/G1 phase at 0.1 uM incubated for 6 hrs by flow cytometry analysis (Rvb=1.6%); format: functional
[23] = system: HCT-116; test: Induction of cell cycle arrest in human HCT-116 cells assessed as sub G0/G1 phase at 10 uM incubated for 6 hrs by flow cytometry analysis (Rvb=1.6%); format: functional
[24] = system: HCT-116; test: Induction of cell cycle arrest in human HCT-116 cells assessed as S phase at 0.1 uM incubated for 24 hrs by flow cytometry analysis (Rvb=46.4%); format: functional
[25] = system: HCT-116; test: Induction of cell cycle arrest in human HCT-116 cells assessed as S phase at 0.5 uM incubated for 24 hrs by flow cytometry analysis (Rvb=46.4%); format: functional
[26] = system: HCT-116; test: Induction of cell cycle arrest in human HCT-116 cells assessed as G0/G1 phase at 5 uM incubated for 24 hrs by flow cytometry analysis (Rvb=35.7%); format: functional
[27] = molecular target: Dual specificity protein kinase CLK1 (Homo sapiens) (UniProt P49759); test: Inhibition of CLK (unknown origin) in human HCT-116 cells assessed as induction in alternative splicing effect in CDC6-RARA level incubated for 6 hrs by RT-PCR analysis; format: cell-based; conditions: dose 0.2-5 µM
Method in brief: (§1)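 Cells exposed to graded T3 concentrations for 6 h (chosen to avoid cytotoxicity), with a DMSO vehicle control. Total RNA was reverse-transcribed with oligo-dT primers. Targeted splice or conjoined-gene products were quantified by real-time qPCR or by targeted next-generation sequencing. Conjoined-gene isoform expression was normalized to a sequenced housekeeping gene.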

[28] = molecular target: Dual specificity protein kinase CLK1 (Homo sapiens) (UniProt P49759); test: Inhibition of CLK (unknown origin) in human 184-hTERT cells assessed as induction in alternative splicing effect in S6K canonical isoform incubated for 6 hrs by RT-PCR analysis; format: cell-based; conditions: dose 0.2-5 µM; method in brief: as §1
[29] = molecular target: 3-phosphoinositide-dependent protein kinase 1 (PDPK1) (Homo sapiens) (UniProt O15530); test: Inhibition of PDK1 Direct (unknown origin) at 1000 nM in the presence of ATP by Kinome scan method relative to control
[30] = molecular target: T2, Dual specificity tyrosine-phosphorylation-regulated kinase 1B; test: Inhibition of DYRK1B (unknown origin) using ULight-MBP peptide as substrate incubated for 10 mins in presence of ATP incubated for 45 mins by LANCE Ultra kinase assay

## CN1CCN(C(=O)C(C)(C)c2ccc(C(=O)Nc3cn4cc(-c5ccncc5)ccc4n3)cc2)CC1 [T3-CLK]
[1]
  GI: 0.133 µM
[2]
  viability at 0.1 µM: 87.8%
[3]
  Activity: 3.04%
[4]
  Activity: 8.23%
[5]
  Activity: 0.86%
[6]
  inhibition: 99%
[7]
  inhibition: 92%
[8]
  inhibition: 74%
[9]
  inhibition: 63%
[10]
  inhibition: -8%
[11]
  inhibition: -3%
[12]
  inhibition: 10%
[13]
  inhibition: 17%
[14]
  inhibition: 7%
[15]
  inhibition: 2%
[16]
  inhibition: -2%
[17]
  inhibition: 6%
[18]
  inhibition: 4%
[19]
  inhibition: Active
[20]
  inhibition: Active
[21]
  inhibition: Active
[22]
  Activity: 1.5%
[23]
  Activity: 1.7%
[24]
  Activity: 40.7%
[25]
  Activity: 20.5%
[26]
  Activity: 13.3%
[27]
  inhibition: Dose-Dependent Effect
[28]
  inhibition: Dose-Dependent Effect
[29]
  inhibition: 2%
[30]
  IC50: 0.23 µM
